Test results: ChEMBL document CHEMBL1212928, “Synthesis and resolution of cis-(+/-)-methyl (1R,2S/1S,2R)-2-[(4-hydroxy-4-phenylpiperidin-1-yl)methyl]-1-(4-methylphenyl)cyclopropanecarboxylate [(+/-)-PPCC)]: new sigma receptor ligands with neuroprotective effect” (J Med Chem, 2010)
Active and inactive are the calls of the source. The rule behind the calls is not given here.

What was measured:
[1] = target: Sigma non-opioid intracellular receptor 1 (Cavia porcellus, UniProt Q60492); assay: Displacement of [3H](+)-pentazocine from guinea pig sigma1 opioid receptor by liquid scintillation counting
Sigma non-opioid intracellular receptor 1, sequence (Q60492 whole entry): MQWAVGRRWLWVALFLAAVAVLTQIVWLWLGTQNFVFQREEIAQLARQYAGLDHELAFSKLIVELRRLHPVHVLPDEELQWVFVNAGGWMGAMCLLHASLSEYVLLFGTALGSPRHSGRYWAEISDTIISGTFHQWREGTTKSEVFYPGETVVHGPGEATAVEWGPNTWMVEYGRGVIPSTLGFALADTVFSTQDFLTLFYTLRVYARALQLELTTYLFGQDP

[2] = (§1) Displacement of [3H]-DTG from sigma2 opioid receptor by liquid scintillation counting; set-up: species or system Cavia porcellus
Astrocyte [3] = assay: Neuroprotective activity against glutamate-induced GSH depletion in rat astrocytes assessed as GSH level at 25 uM measured per gram of protein by spectrofluorimetry (RVb = 9.08 +/- 0.9 […]); format: functional
Astrocyte [4] = assay: Neuroprotective activity against glutamate-induced ROS production in albino rat astrocytes assessed as dichlorofluresceine produced per gram of protein per 30 mins at 25 uM by spectrofluorimetry (RVb = 4.45 +/- 0.51 nmol); format: functional
[5] = Neuroprotective activity against glutamate-induced transglutaminase-2 expression albino rat astrocytes assessed as reduction in transglutaminase level at 25 uM by immunoblotting; format: functional, cell-based; conditions: Astrocyte
In short: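 Primary rat neocortical astroglial cultures at 14 DIV, about 90-95% GFAP-positive. Exposed for 24 h to ligand at 25 μM, with or without glutamate at 500 μM. TG2 expression was measured by immunoblot with densitometry and compared against control and glutamate-alone cultures.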

Cavia porcellus = organism: Cavia porcellus; assay: as §1
Rattus norvegicus = assay: Analgesic activity in Sprague-Dawley rat assessed as reduction in (-)-U50,488H-induced tail flick latency at 1 mg/kg, sc pretreated 30 mins prior to (-)-U50,488H challenge; format: functional, organism-based; set-up: dose 1 mg/kg
In short: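 Rat tail-flick test. Ligand given systemically at 1 mg/kg sc as a pretreatment before a KOP agonist. Tail-flick latency was followed over the observation period, with basal latency also recorded.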

SMILES | Ki [1] [nM] | Ki [2] [nM] | Activity (Astrocyte [3]) [nmol] | Activity (Astrocyte [4]) [nmol] | Activity [5] | Activity (Cavia porcellus) [nM] | Activity (Rattus norvegicus)
COC(=O)[C@]1(c2ccc(C)cc2)C[C@@H]1CN1CCC(O)(c2ccccc2)CC1 | 1.9 | 50.2 | 13.44 | 3.05 | Active | – | –
COC(=O)[C@@]1(c2ccc(C)cc2)C[C@H]1CN1CCC(O)(c2ccccc2)CC1 | 13 | – | 14.87 | 3.67 | inactive | 103 | Active
COC(=O)C1(c2ccc(C)cc2)CC1CN1CCC(O)(c2ccccc2)CC1 (racemic) | 1.8 | 20.8 | 8.05 | 5.51 | inactive | – | –
CC(C)=CCN1CC[C@]2(C)c3cc(O)ccc3C[C@H]1[C@H]2C [(+)-PENTAZOCINE] | – | – | 14.15 | 3.46 | Active | – | –
CC[C@H]1C[C@H]2C[C@H]3c4[nH]c5ccc(OC)cc5c4CCN(C2)[C@@H]13 [IBOGAINE] | – | – | 7.95 | 5.82 | inactive | – | –
